CHRM4 antagonist = antagonists of human muscarinic M4 receptor (CHRM4) | inhibition, % at 3 µM | CHO-hM4 cells, ACh EC80, Fluo-8 calcium fluorescence | hit rate 0.73% among 360,000 | AID 624125 | P08173;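 active = inhibition above its plate's cutoff, the mean inhibition of sample wells plus 3 SD, cut at about 27% in these data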;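 also: 0% = acetylcholine EC80 with DMSO and 100% = DMSO without agonist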
Target sequence (P08173 whole entry, looked up): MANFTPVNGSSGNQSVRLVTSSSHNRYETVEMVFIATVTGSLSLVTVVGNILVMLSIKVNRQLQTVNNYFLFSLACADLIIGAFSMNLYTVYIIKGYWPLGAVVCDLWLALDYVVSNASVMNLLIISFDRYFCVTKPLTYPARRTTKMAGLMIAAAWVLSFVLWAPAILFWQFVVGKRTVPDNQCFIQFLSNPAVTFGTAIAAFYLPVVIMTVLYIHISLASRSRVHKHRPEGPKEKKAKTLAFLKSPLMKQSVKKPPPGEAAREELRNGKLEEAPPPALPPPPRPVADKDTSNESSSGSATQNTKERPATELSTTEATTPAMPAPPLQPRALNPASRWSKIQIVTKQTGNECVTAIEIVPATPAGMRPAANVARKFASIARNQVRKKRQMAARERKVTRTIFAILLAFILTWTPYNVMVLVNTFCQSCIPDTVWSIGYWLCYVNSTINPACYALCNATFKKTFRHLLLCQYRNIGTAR
M4 PAM = CHRM4 positive allosteric modulation | P08173 | CHO-K1 hM4/Gqi5, Fluo-8 calcium fluorescence, ACh EC20; 0% = ACh EC20, 100% = maximal ACh | activation, % at 3 µM | hit rate 0.4% among 360,000 | AID 624126;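 active = activation above its plate's cutoff, the mean activation of sample wells plus 3 SD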
CHRM5 antagonist = antagonists of human muscarinic M5 receptor (CHRM5); CHO-hM5 cells, Fluo-8 calcium fluorescence, ACh EC80; hit rate 0.59% among 360,000; AID 624040; inhibition, % at 3 µM;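 active = inhibition above a per-plate cutoff, the mean of that plate's test compounds plus 3 SD, cut at about 27% in these data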;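 also: 0% = acetylcholine EC80 with DMSO and 100% = DMSO without agonist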
CHRM5 agonist = agonists of human muscarinic M5 receptor (CHRM5) | P08912 | CHO-K1 hM5 cells, Fluo-8 calcium fluorescence; 0% DMSO wells, 100% maximal acetylcholine response | activation, % at 3 µM | hit rate 0.19% among 360,000;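 active = activation above the run's mean over test compounds plus 3 SD, cut at about 23% in these data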;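 also: signal is peak over basal fluorescence ratio across the kinetic read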
CHRM5 PAM = positive allosteric modulators of human muscarinic M5 receptor | CHO-K1 hM5, Fluo-8 calcium, ACh EC20 PAM; 0% = ACh EC20, 100% = ACh EC100 | P08912 | AID 624038 | activation, % at 3 µM | hit rate 0.3% among 360,000;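 active = activation above the run cutoff, the mean activation of all test compounds plus 3 SD, cut at about 18% in these data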
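System: CHO-K1 cell line with stable human muscarinic M5 receptor expression | Also added: EC20 acetylcholine as agonist stimulus | Compound: One concentration, 3 µM final (nominal) | Timing: Fluo-8 loading 80 min at 37 °C plus 30 min room temperature | Measured by: Fluo-8 calcium dye fluorescence, kinetic read | Read-out basis: % activation, ACh-normalized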
CHRM4 agonist = CHRM4 agonism in calcium assay | CHO-K1 hM4/Gqi5, Fluo-8 calcium fluorescence; vehicle 0%, full acetylcholine response 100% | activation, % at 3 µM | hit rate 0.14% among 360,000;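 active = activation above the run mean over all test wells plus 3 SD, cut at about 32% in these data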;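 also: peak over basal fluorescence ratio per well then scaled between controls; 0% = DMSO wells and 100% = acetylcholine at EC100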
An asterisk follows results filed as active. Compounds with a hit are over-represented: about 1.9% of the library has one in this group of screens.

SMILES | CHRM4 antagonist | M4 PAM | CHRM5 antagonist | CHRM5 agonist | CHRM5 PAM | CHRM4 agonist
COc1cccc(C(=O)C(=O)N2CCN(C(=O)OCc3ccccc3)CC2)c1 | -7 | -1 | -12 | 6 | 2 | 12
O=C(/C=C/c1ccc(S(=O)(=O)NCc2ccco2)cc1)NCc1cccc(Cl)c1 | 4 | -8 | 32* | -9 | -18 | 4
Cc1ccc(C(=O)N/C(=C/c2ccccc2)C(=O)NCC2CCCO2)cc1 (stereo unspecified) | -22 | 15 | -10 | -3 | 21* | -1
CCOC(=O)CSc1nnc(CNC(=O)c2cccc(C)c2)n1C | 4 | 15 | 2 | 0 | 3 | 3
CCOC(=O)[C@]12CCCC=C1N(Cc1ccc3c(c1)OCO3)C(=O)[C@H](CC(=O)NCCc1ccccc1OC)C2 | -15 | -2 | -2 | -3 | -10 | 4
O[C@H]1CN(Cc2cccs2)[C@@H](c2ccccc2)C[C@@H]1n1cc(-c2ccc(F)cc2)nn1 | -5 | 8 | -1 | 3 | 1 | -1
CSC1=Nc2sc3c(c2C2=NCCN12)CC(C)(C)OC3 | 13 | -1 | 5 | -10 | 1 | 1
COc1cccc(NC(=O)NNC(=O)C(C)Oc2ccc3ccccc3c2)c1 (stereo unspecified) | 6 | -4 | -1 | -2 | -4 | 2
Cc1cc(C)nc(/N=C(\N)Nc2ccc(F)c([N+](=O)[O-])c2)n1 | 26 | -24 | 6 | 8 | -12 | 55*
O=S(=O)(NNc1ccc(F)cc1F)c1cccc(Cl)c1 | 67* | -19 | 12 | -3 | -8 | 1
COc1cc(-n2c(=O)c3ccccc3n(Cc3ccccc3)c2=O)cc(OC)c1OC | -2 | 2 | 30* | 3 | 30* | 0
O=C(Nc1ccc(Br)c(C(F)(F)F)c1)c1ccccc1 | 0 | -10 | 10 | -3 | -16 | 7
O=C(/C=C/c1ccco1)N(Cc1cccc(Cl)c1)C1CCS(=O)(=O)C1 (stereo unspecified) | -8 | -20 | 27* | -5 | -20 | 18
O=C(COC(=O)c1ccc(F)c(S(=O)(=O)N2CCOCC2)c1)NCCc1ccccc1 | -28 | 21* | 0 | 2 | -2 | 2
O=C1c2cccc3c([N+](=O)[O-])ccc(c23)C(=O)N1c1nccs1 | 36* | -12 | 16 | -5 | -8 | -2
COc1cc(C(=O)Nc2nnc(CC(=O)NCc3ccccc3)s2)cc(OC)c1OC | 3 | 5 | 12 | -5 | -11 | 2
CC1CCC(NS(=O)(=O)c2ccc(N3CCCC3=O)cc2)CC1 (stereo unspecified) | 32* | -13 | 17 | 8 | 14 | 31
CC1CCN(Cc2ccc(NC(=O)CC3Oc4ccccc4NC3=O)cc2)CC1 (stereo unspecified) | 97* | -14 | 37* | -6 | -25 | 2
CCOc1cc2c3c(c1)C(C)=CC(C)(C)N3C(=O)C2=O | -17 | -3 | 12 | 56* | -26 | -2
Cc1c2ccccc2cc(Cc2ccccc2)[n+]1C | 8 | -7 | 8 | -14 | -6 | 0
Cc1noc(C)c1S(=O)(=O)NCCN1CCN(c2ccccc2)CC1 | -12 | 17* | -5 | -4 | 4 | 4
CCCCCOc1ccc(NC(=O)C(=O)NCCC2=CCCCC2)cc1 | -6 | 11 | -5 | -1 | -1 | 0
O=C(NNC(=O)c1cccs1)c1ccco1 | 2 | 7 | 7 | 2 | 21* | 1
CCNC(=O)NC1c2ccccc2CSc2ccccc21 (stereo unspecified) | 1 | 1 | -9 | -6 | 12 | 1
Cc1cccc(Nc2nnc(SCC(=O)Nc3cccnc3Cl)s2)c1 | 2 | -5 | -5 | -1 | -4 | 5
SMILES | CHRM4 antagonist | M4 PAM | CHRM5 antagonist | CHRM5 agonist | CHRM5 PAM | CHRM4 agonist
Cc1noc(NS(=O)(=O)c2ccc(NC(=O)/C=C/c3ccc(Br)cc3)cc2)c1C | -6 | 16* | -22 | 2 | 16 | 0
N#CC(=C1C=C(Br)C(=NO)C=C1Cl)c1cccc2ccccc12 | -3 | -4 | 1 | 0 | -6 | 2
O=C(NC(=O)N1CCN(C(c2ccccc2)c2ccccc2)CC1)c1ccccc1 | 30* | -35 | 16 | -16 | -31 | 0
CCOC(=O)C(NC(=O)CC)(Nc1cc(C)on1)C(F)(F)F (stereo unspecified) | -8 | 34* | -7 | -3 | 6 | 1
CCCCN1C(=O)/C(=C/C=C2\SCCN2C)SC1=S | 14 | -7 | 21 | 40* | -9 | 21
CCN(CC)CCNC(=O)Cn1ncc2ccccc2c1=O | 0 | 18 | -11 | 8 | 20* | 0
CCOc1ccc(NC(=O)CN(C)C(=O)CCC2CCCCC2)cc1OCC | 2 | 2 | 10 | -3 | 1 | 3
Cc1ccc(NC(=O)C[n+]2ccn(C3=C([O-])c4ccccc4C3=O)c2)cc1 | 8 | -7 | 29* | -2 | -17 | 15
Fc1c(F)c(F)c(/C=N/NC(=S)Nc2cccnc2)c(F)c1F | -9 | 19* | -6 | -2 | 7 | 3
CCOC(=O)N1CCN(C(=O)COC(=O)COc2c(C)cc(C)cc2C)CC1 | -15 | 24* | 5 | 1 | 4 | 1
Cc1csc(SCc2nnc(-c3ccc(Cl)cc3)o2)n1 | 9 | 7 | -1 | -1 | 1 | -1
C[N+](C)(CCOc1ccccc1)Cc1ccccc1 | 7 | -4 | 7 | -2 | -5 | 0
CCOC(=O)C1CCCN(C/C(O)=C(\C#N)c2nc(-c3ccccc3)cs2)C1 (stereo unspecified) | -4 | 3 | -3 | 23* | -6 | 5
Cc1nnsc1-c1nnc(SCC(=O)c2ccccc2)n1C1CC1 | 3 | -9 | -3 | 2 | 6 | 1
Cc1cccc(NC(=S)NC(=O)CCc2ccccc2)c1 | -1 | -2 | -4 | -6 | -2 | -2
CCOC(=O)[C@@H]1[C@H]2COc3ccc(Br)cc3[C@@H]2N2C(=O)N(c3ccc(C(F)(F)F)cc3)C(=O)[C@@]12C | -8 | 2 | -4 | 2 | 6 | 0
Cc1oc(-c2ccc(Cl)cc2)nc1CS(=O)CC(=O)NCCCN1CCN(Cc2ccccc2)CC1 (stereo unspecified) | 9 | -12 | 31* | -7 | -12 | 6
CCNC(=O)C1(C)CCCN1C(=O)c1ccc2c(c1)OCO2 (stereo unspecified) | -19 | -2 | -12 | -1 | 1 | 0
CC(=O)Nc1ccc(NC(=O)C(C)Oc2ccccc2C(=O)NCc2ccccc2)cc1 (stereo unspecified) | 4 | 7 | 8 | 4 | -7 | 3

Screening data: PubChem BioAssay, The Scripps Research Institute Molecular Screening Center
